Laboratory results reported in ChEMBL document CHEMBL4834403, “Design and Synthesis of Novel Epigenetic Inhibitors Targeting Histone Deacetylases, DNA Methyltransferase 1, and Lysine Methyltransferase G9a with In Vivo Efficacy in Multiple Myeloma” (J Med Chem, 2021).

Experiments:
[1] = biological target: DNA (cytosine-5)-methyltransferase 1 (Homo sapiens, UniProt P26358); assay: Inhibition of human DNMT1 enzyme using polydeoxy-inosine polydeoxy-cytosine DNA as substrate incubated for 15 mins in presence of SAM by TR-FRET assay
Sequence of DNA (cytosine-5)-methyltransferase 1 (P26358 whole entry): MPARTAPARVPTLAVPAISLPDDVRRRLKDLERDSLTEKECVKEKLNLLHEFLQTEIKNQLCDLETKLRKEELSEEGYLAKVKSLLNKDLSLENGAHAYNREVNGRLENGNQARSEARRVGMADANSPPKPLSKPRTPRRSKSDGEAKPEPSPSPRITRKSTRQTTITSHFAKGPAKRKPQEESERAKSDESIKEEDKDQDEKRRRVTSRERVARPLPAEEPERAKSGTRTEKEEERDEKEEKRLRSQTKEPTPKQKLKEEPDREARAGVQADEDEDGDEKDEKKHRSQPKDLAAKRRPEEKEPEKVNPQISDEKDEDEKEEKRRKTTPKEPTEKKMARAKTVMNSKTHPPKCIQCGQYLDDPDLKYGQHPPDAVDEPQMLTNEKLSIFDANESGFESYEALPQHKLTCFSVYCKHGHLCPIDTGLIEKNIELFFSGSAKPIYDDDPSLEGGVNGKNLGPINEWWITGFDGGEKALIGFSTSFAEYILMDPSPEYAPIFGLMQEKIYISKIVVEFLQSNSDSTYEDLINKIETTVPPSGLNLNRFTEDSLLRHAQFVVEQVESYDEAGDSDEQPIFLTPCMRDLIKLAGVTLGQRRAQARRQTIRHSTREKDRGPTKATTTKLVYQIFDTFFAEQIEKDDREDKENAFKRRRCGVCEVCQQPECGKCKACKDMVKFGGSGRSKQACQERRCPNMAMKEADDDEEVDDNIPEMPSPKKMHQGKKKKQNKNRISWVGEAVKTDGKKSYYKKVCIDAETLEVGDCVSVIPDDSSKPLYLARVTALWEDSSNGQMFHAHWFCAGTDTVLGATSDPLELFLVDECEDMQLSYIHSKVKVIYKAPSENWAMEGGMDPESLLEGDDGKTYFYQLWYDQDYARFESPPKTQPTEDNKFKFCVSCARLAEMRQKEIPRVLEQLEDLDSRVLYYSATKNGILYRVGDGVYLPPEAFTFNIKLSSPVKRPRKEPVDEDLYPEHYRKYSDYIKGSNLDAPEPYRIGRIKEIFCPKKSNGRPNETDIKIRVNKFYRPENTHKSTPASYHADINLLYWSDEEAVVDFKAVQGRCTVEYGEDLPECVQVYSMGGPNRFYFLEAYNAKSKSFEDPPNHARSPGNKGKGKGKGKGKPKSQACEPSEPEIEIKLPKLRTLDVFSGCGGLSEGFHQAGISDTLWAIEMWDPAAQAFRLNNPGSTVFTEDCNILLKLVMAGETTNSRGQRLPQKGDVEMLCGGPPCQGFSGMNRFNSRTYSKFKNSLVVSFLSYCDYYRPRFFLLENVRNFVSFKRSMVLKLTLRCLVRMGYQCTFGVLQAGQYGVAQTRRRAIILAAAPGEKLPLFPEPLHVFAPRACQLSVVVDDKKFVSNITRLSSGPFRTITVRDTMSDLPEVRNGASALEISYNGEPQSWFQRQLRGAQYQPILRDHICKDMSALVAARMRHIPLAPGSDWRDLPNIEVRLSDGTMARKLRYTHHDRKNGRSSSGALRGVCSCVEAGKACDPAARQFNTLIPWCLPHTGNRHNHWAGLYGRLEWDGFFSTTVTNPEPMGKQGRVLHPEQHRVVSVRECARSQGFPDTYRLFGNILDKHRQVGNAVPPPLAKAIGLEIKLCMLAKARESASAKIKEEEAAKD

[2] = biological target: T1, Protein deacetylase HDAC6 (Homo sapiens, UniProt Q9UBN7); assay: Inhibition of full length human N-terminal GST-tagged HDAC6 using fluorogenic acetylated peptide as substrate incubated for 30 mins by fluorescence plate reader assay
T1 sequence (Q9UBN7 whole entry): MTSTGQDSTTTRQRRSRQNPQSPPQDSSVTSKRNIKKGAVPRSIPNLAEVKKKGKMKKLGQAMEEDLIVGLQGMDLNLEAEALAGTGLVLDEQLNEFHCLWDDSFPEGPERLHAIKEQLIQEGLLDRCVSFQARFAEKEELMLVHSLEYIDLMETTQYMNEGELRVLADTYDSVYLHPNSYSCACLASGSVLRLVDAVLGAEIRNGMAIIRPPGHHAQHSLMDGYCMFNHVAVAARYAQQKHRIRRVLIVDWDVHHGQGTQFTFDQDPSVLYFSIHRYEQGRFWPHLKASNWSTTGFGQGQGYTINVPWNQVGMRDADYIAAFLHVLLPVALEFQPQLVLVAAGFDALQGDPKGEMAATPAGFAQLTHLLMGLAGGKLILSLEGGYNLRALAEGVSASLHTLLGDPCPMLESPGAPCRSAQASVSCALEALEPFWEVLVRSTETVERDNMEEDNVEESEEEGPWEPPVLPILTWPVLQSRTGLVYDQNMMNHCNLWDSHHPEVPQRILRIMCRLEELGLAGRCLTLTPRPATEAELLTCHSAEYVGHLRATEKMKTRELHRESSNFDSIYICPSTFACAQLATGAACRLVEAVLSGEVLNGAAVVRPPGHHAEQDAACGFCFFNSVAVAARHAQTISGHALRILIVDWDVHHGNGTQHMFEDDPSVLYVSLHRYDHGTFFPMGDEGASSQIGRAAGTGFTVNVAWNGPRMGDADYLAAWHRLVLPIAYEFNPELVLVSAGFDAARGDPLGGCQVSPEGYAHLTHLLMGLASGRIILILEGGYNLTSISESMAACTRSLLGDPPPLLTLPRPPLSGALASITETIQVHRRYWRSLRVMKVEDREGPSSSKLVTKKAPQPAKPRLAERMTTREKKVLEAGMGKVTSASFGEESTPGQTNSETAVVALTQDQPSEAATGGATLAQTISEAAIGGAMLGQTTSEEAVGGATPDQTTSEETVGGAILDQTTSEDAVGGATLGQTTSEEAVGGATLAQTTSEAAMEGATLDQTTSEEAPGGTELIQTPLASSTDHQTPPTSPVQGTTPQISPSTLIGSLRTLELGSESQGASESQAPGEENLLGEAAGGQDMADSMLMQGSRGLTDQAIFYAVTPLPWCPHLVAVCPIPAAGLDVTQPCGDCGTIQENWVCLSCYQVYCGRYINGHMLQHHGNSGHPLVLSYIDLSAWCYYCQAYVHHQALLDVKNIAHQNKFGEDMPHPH

Histone deacetylase 1 = Histone deacetylase 1 (Homo sapiens, UniProt Q13547); assay: Inhibition of full length human C-terminal His-tagged/C-terminal Flag-tagged HDAC1 using fluorogenic acetylated peptide as substrate incubated for 30 mins by fluorescence plate reader assay
Sequence of Histone deacetylase 1 (Q13547 whole entry): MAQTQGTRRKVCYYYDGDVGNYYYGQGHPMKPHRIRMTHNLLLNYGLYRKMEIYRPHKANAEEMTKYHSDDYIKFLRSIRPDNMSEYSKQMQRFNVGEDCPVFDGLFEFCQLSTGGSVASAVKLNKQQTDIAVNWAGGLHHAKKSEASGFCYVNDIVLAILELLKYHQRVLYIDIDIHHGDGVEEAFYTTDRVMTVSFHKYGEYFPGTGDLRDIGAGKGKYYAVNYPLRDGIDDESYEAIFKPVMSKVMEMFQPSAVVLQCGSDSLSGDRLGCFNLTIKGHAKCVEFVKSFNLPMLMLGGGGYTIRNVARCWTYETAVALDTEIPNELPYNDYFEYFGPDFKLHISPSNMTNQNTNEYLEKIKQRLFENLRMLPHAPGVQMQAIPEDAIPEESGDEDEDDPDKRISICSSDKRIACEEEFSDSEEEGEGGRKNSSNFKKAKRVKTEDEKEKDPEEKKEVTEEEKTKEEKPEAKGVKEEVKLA

[3] = biological target: T2, Histone-lysine N-methyltransferase EHMT2 (Homo sapiens, UniProt Q96KQ7); assay: Inhibition of human G9a enzyme using histone monomethyl-H3K9 peptide as substrate incubated for 1 hr in presence of SAM by TR-FRET assay
T2 sequence (Q96KQ7 whole entry): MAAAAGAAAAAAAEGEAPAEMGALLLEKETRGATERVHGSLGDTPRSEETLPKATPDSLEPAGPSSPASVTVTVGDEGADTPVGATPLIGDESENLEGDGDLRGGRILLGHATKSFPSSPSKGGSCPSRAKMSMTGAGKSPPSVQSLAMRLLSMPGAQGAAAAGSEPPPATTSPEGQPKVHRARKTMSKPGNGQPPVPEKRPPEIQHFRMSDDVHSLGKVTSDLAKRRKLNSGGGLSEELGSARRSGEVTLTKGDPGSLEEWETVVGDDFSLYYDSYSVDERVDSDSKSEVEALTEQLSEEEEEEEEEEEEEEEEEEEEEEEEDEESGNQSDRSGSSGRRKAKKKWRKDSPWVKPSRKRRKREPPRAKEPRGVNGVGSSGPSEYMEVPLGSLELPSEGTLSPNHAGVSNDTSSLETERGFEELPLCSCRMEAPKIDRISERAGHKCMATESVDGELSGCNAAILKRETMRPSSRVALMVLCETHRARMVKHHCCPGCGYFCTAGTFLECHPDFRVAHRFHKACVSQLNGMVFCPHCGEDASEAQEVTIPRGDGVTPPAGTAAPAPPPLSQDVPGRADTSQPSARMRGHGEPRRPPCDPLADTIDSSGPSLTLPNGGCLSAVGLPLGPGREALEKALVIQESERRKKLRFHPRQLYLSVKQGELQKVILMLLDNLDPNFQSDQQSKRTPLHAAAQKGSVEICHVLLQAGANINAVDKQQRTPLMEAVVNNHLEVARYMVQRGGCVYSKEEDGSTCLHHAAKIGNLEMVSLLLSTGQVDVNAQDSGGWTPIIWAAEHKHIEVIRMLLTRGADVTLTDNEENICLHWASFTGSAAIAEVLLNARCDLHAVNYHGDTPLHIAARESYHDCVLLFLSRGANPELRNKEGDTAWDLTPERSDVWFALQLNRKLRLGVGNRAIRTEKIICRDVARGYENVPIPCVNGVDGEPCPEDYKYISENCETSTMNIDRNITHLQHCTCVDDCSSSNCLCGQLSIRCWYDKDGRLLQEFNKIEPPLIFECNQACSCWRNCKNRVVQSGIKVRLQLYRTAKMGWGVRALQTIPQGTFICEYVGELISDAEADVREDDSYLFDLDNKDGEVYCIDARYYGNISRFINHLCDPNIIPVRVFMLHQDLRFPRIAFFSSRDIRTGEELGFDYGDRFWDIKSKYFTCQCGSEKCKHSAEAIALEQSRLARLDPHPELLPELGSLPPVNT

MM1.S = assay: Antiproliferative activity against human MM1.S cells assessed as inhibition of cell proliferation measured up to 72 hrs by CellTiter96 Aqueous one reagent based assay; type: functional
[4] = Permeability of the compound in PBS/EtOH buffer (70:30) incubated for 18 hrs by UV plate reader based PAMPA assay; type: ADME; details: read-out: permeability
THLE-2 = assay: Cytotoxicity against human THLE-2 cells assessed as decrease in cell viability measured after 72 hrs by Vialight-plus cell proliferation assay; type: cell-based; details: thle-2, 72 h
Procedure, shortened: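 Human THLE-2 cells exposed to compound for 72 h. Cytotoxicity reported as LC50 and pLC50, averaged from at least two independent experiments on different days.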

[5] = time hrs <=72, read-out: pGI50 (converted)

| IC50 [1] | IC50 [2] | IC50 (Histone deacetylase 1) | IC50 [3] | Structure (SMILES) | GI50 (MM1.S; time hrs <=72, read-out: GI50) | GI50 (MM1.S; [5]) | Papp at 18 h [4] | LC50 (THLE-2) | pLC50 (THLE-2) |
| --- | --- | --- | --- | --- | --- | --- | --- | --- | --- |
| 4180 nM | > 20000 nM | > 4000 nM | > 10000 nM | COc1cc2nc(-c3ccc(C)o3)cc(N[C@H]3CC[C@H](C(=O)NO)CC3)c2cc1OC |  |  |  |  |  |
| > 10000 nM | 204 nM | 87 nM | > 10000 nM | COc1cc2nc(-c3ccc(C)o3)cc(NCc3ccc(C(=O)NO)cn3)c2cc1OC |  |  |  |  |  |
| 2760 nM | 122 nM | 34 nM | 3100 nM | COc1cc2c(NCC3CCC(c4ccc(C(=O)NO)cc4)CC3)cc(-c3ccc(C)o3)nc2cc1OCCCN1CCCC1 (stereo not drawn) |  |  |  |  |  |
|  |  |  |  | Cc1[nH]c2ccccc2c1CCNCc1ccc(/C=C/C(=O)NO)cc1 [PANOBINOSTAT] | 8.9 nM | 8.91 nM | 1.42 ×10⁻⁶ cm/s | 22 nM | 7.66 |
| 8410 nM | 465 nM | 144 nM | > 10000 nM | COc1cc2nc(-c3ccc(C)o3)cc(NCC3CCN(c4ccc(C(=O)NO)cn4)CC3)c2cc1OC |  |  |  |  |  |
| > 10000 nM |  |  | > 10000 nM | O=C(CCCCCCC(=O)Nc1ccccc1)NO [VORINOSTAT] |  |  |  |  |  |
| 2270 nM | 9620 nM | 3320 nM | 1650 nM | COc1cc2c(NCc3ccc([C@H]4CC[C@H](C(=O)NO)CC4)cc3)cc(-c3ccc(C)o3)nc2cc1OCCCN1CCCC1 |  |  |  |  |  |
| > 10000 nM | 253 nM | 3 nM | 7.2 nM | COc1cc2nc(C)cc(NCC3CCN(c4ncc(C(=O)NO)cn4)CC3)c2cc1OC |  |  |  |  |  |
| > 10000 nM | 234 nM | 3 nM | > 10000 nM | COc1cc2nc(N3CCCCC3)cc(NCC3CCN(c4ncc(C(=O)NO)cn4)CC3)c2cc1OC |  |  |  |  |  |
| 1430 nM | 351 nM | 115 nM | 1920 nM | COc1cc2c(NCc3ccc([C@H]4CC[C@@H](C(=O)NO)CC4)cc3)cc(-c3ccc(C)o3)nc2cc1OCCCN1CCCC1 |  |  |  |  |  |
| > 10000 nM | 230 nM | 3 nM | > 10000 nM | COc1cc2nc(-c3ccccc3)cc(NCC3CCN(c4ncc(C(=O)NO)cn4)CC3)c2cc1OC |  |  |  |  |  |
| 2660 nM | 2890 nM | 396 nM | > 10000 nM | COc1cc2nc(-c3ccc(C)o3)cc(N[C@H]3CC[C@@H](C(=O)NO)CC3)c2cc1OC |  |  |  |  |  |
| > 10000 nM | 126 nM | 5 nM | > 10000 nM | COc1cc2nc(-c3cc(C)oc3C)cc(NCC3CCN(c4ncc(C(=O)NO)cn4)CC3)c2cc1OC |  |  |  |  |  |
| 566 nM | > 20000 nM | > 20000 nM | 38 nM | COc1cc2c(NCC3CCN(C4CCC(C(=O)NO)CC4)CC3)cc(-c3ccc(C)o3)nc2cc1OCCCN1CCCC1 (stereo not drawn) |  |  |  |  |  |
| > 10000 nM | 1260 nM | 17 nM | > 10000 nM | COc1cc2nc(-c3ccc(C)s3)cc(NCC3CCN(c4ncc(C(=O)NO)cn4)CC3)c2cc1OC |  |  |  |  |  |

| Structure (SMILES) | IC50 [1] | IC50 [2] | IC50 (Histone deacetylase 1) | IC50 [3] | GI50 (MM1.S; time hrs <=72, read-out: GI50) | GI50 (MM1.S; [5]) | Papp at 18 h [4] | LC50 (THLE-2) | pLC50 (THLE-2) |
| --- | --- | --- | --- | --- | --- | --- | --- | --- | --- |
| COc1cc2c(NCC3CCN(c4ncc(C(=O)NO)cn4)CC3)cc(-c3ccc(C)o3)nc2cc1OCC1CCNCC1 | 1140 nM | 351 nM | 6 nM | 2070 nM | > 10000 nM | > 10000 nM | 0.025 ×10⁻⁶ cm/s | 19700 nM | 4.71 |
| COc1cc2c(NC3CCN(c4ccc(C(=O)NO)cc4)CC3)cc(-c3ccc(C)o3)nc2cc1OCCCN1CCCC1 | 691 nM | 133 nM | 415 nM | 25 nM | > 10000 nM | > 10000 nM | 0.014 ×10⁻⁶ cm/s | 6656 nM | 5.18 |
| COc1cc2nc(C3CCCCC3)cc(NCC3CCN(c4ncc(C(=O)NO)cn4)CC3)c2cc1OC | > 10000 nM | 111 nM | 2 nM | > 10000 nM | 195 nM | 195 nM | 0.21 ×10⁻⁶ cm/s | 2298 nM | 5.64 |
| COc1cc2c(NC3CCN(c4ncc(C(=O)NO)cn4)CC3)cc(C)nc2cc1OCCCN1CCCC1 | 2040 nM | 118 nM | 17 nM | 34 nM | > 10000 nM | > 10000 nM | 0.075 ×10⁻⁶ cm/s | 33250 nM | 4.48 |
| COc1cc2nc(-c3ccc(C)o3)cc(NCC3CCN(Cc4ccc(C(=O)NO)s4)CC3)c2cc1OC | 323 nM | 66 nM | 303 nM | > 10000 nM | 1940 nM | 1950 nM | 0.401 ×10⁻⁶ cm/s | 2227 nM | 5.65 |
| COc1cc2c(NC3CCN(Cc4ccc(C(=O)NO)cc4)CC3)cc(-c3ccc(C)o3)nc2cc1OCCCN1CCCC1 | 318 nM | 39 nM | 147 nM | 47 nM | 4210 nM | 4170 nM |  | 22050 nM | 4.66 |
| COc1cc2c(NCC3CCN(c4ncc(C(=O)NO)cn4)CC3)cc(C)nc2cc1OCCCN1CCCC1 | 555 nM | 350 nM | 7 nM | 4 nM | > 10000 nM | > 10000 nM |  | > 100000 nM | < 4 |
| COc1cc2c(NCC3CCN(Cc4ccc(C(=O)NO)cc4)CC3)cc(-c3ccc(C)o3)nc2cc1OCCCN1CCCC1 | 167 nM | 53 nM | 524 nM | 46 nM | 3570 nM | 3550 nM |  | 3890 nM | 5.41 |
